# Assays:
# [1] = test system: Human immunodeficiency virus; experiment: Antiviral activity against HIV in T cells assessed as inhibition of viral replication; type: functional, organism-based; settings: Human immunodeficiency virus 1, T-cell
# [2] = test system: Human immunodeficiency virus; experiment: Antiviral activity against HIV in PBMCs assessed as inhibition of viral replication; type: functional, organism-based; settings: Human immunodeficiency virus 1
# PBMC [3] = experiment: Drug level in human resting PBMC at 2.6 uM after 24 hrs; type: ADME, cell-based
# Summary of the method: (§1)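 Unstimulated PBMC from a single healthy donor, cultured in RPMI 1640 + 10% heat-inactivated FBS, seeded at 1.0 × 10⁶ cells/ml and incubated 24 h with 2.6 μM ³H-labelled nucleoside alone. Cold PBS washes, 60% methanol extraction at −20°C overnight, C18 reverse-phase HPLC (7.5 mM sodium dihydrogen phosphate, pH 6.8) with online radiodetection. Intracellular parent, MP, DP, TP reported as μM (1 pmol/10⁶ cells ≈ 1 μM).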
# PBMC [4] = experiment: Drug level in human resting PBMC assessed as apricitabine monophosphate level at 2.6 uM after 24 hrs; type: ADME, cell-based; summary of the method: as §1
# PBMC [5] = experiment: Drug level in human resting PBMC assessed as apricitabine diphosphate level at 2.6 uM after 24 hrs; type: ADME, cell-based; summary of the method: as §1
# PBMC [6] = experiment: Drug level in human resting PBMC assessed as apricitabine triphosphate level at 2.6 uM after 24 hrs; type: ADME, cell-based; summary of the method: as §1
# PBMC [7] = experiment: Drug level in human phytohemagglutininin-activated PBMC at 2.6 uM after 24 hrs; type: ADME, cell-based
# Summary of the method: (§2)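 Single healthy donor PBMC from Ficoll-type separation with hypotonic erythrocyte lysis, cultured in RPMI 1640 + 10% heat-inactivated FBS and stimulated 72 h with PHA-M 5 μg/ml plus IL-2 10 U/ml. Seeded at 0.75 × 10⁶ cells/ml and exposed 24 h to 2.6 μM ³H-labelled nucleoside alone. Cells washed cold, extracted in 60% methanol, analysed by C18 reverse-phase HPLC (7.5 mM NaH2PO4, pH 6.8) with online radioactivity detection. Parent and MP/DP/TP expressed as μM (1 pmol/10⁶ cells ≈ 1 μM).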
# PBMC [8] = experiment: Drug level in human phytohemagglutininin-activated PBMC assessed as apricitabine monophosphate level at 2.6 uM after 24 hrs; type: ADME, cell-based; summary of the method: as §2
# PBMC [9] = experiment: Drug level in human phytohemagglutininin-activated PBMC assessed as apricitabine diphosphate level at 2.6 uM after 24 hrs; type: ADME, cell-based; summary of the method: as §2
# PBMC [10] = experiment: Drug level in human phytohemagglutininin-activated PBMC assessed as apricitabine triphosphate level at 2.6 uM after 24 hrs; type: ADME, cell-based; summary of the method: as §2
# [11] = test system: Human immunodeficiency virus 1; experiment: Antiviral activity against HIV1 with reverse transcriptase M184V mutation in human phytohemagglutininin-activated PBMC assessed as inhibition of viral replication; type: functional, organism-based
# Summary of the method: (§3)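 PBMC from one healthy donor, stimulated 3 days with PHA (5 μg/ml) plus IL-2 (10 U/ml), infected with HIV-1 M184V at MOI 0.02 for 3 h at 37°C, washed, 2 × 10⁵ cells/well into drug-containing medium. Half the medium renewed with drug at day 4. Day 7 supernatant RT activity measured on poly(rA)(dT) with [³H]dTTP. Triplicates.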
# PBMC [12] = experiment: Drug level in human resting PBMC assessed as Lamivudine monophosphate level at 2.6 uM after 24 hrs; type: ADME, cell-based; summary of the method: as §1
# PBMC [13] = experiment: Drug level in human resting PBMC assessed as Lamivudine diphosphate level at 2.6 uM after 24 hrs; type: ADME, cell-based; summary of the method: as §1
# PBMC [14] = experiment: Drug level in human resting PBMC assessed as Lamivudine triphosphate level at 2.6 uM after 24 hrs; type: ADME, cell-based; summary of the method: as §1
# PBMC [15] = experiment: Drug level in human phytohemagglutininin-activated PBMC assessed as Lamivudine monophosphate level at 2.6 uM after 24 hrs; type: ADME, cell-based; summary of the method: as §2
# PBMC [16] = experiment: Drug level in human phytohemagglutininin-activated PBMC assessed as Lamivudine diphosphate level at 2.6 uM after 24 hrs; type: ADME, cell-based; summary of the method: as §2
# PBMC [17] = experiment: Drug level in human phytohemagglutininin-activated PBMC assessed as Lamivudine triphosphate level at 2.6 uM after 24 hrs; type: ADME, cell-based; summary of the method: as §2
# [18] = test system: Human immunodeficiency virus 1; experiment: Antiviral activity against HIV1 with reverse transcriptase M184V mutation in human phytohemagglutininin-activated PBMC assessed as inhibition of viral replication at 60 uM; type: functional; summary of the method: as §3
# [19] = test system: Human immunodeficiency virus 1; experiment: Antiviral activity against HIV1 with reverse transcriptase M184V mutation in human phytohemagglutininin-activated PBMC assessed as inhibition of viral replication at 200 uM; type: functional; summary of the method: as §3
smiles,measurement,setting,value
Nc1ccn([C@H]2CO[C@@H](CO)S2)c(=O)n1 [APRICITABINE],EC50,[1],1 µM
same,EC50,[2],0.1 µM
same,Drug uptake,PBMC [3],0.39 µM
same,Drug uptake,PBMC [4],0.11 µM
same,Drug uptake,PBMC [5],0.58 µM
same,Drug uptake,PBMC [6],0.33 µM
same,Drug uptake,PBMC [7],1.19 µM
same,Drug uptake,PBMC [8],0.23 µM
same,Drug uptake,PBMC [9],0.69 µM
same,Drug uptake,PBMC [10],0.54 µM
same,EC50,[11],1.9 µM
same,EC90,[11],11.9 µM
Nc1ccn([C@@H]2CS[C@H](CO)O2)c(=O)n1 [LAMIVUDINE],Drug uptake,PBMC [3],0.1 µM
same,Drug uptake,PBMC [12],0.12 µM
same,Drug uptake,PBMC [13],1.01 µM
same,Drug uptake,PBMC [14],0.73 µM
same,Drug uptake,PBMC [7],0.18 µM
same,Drug uptake,PBMC [15],0.52 µM
same,Drug uptake,PBMC [16],1.66 µM
same,Drug uptake,PBMC [17],0.66 µM
same,EC50,[11],68 µM
same,inhibition at 60 µM,[18],45%
same,inhibition at 200 µM,[19],45%

# — ChEMBL document CHEMBL1155156, “In vitro interactions between apricitabine and other deoxycytidine analogues” (Antimicrob Agents Chemother, 2007)
